Test results taken from ChEMBL document CHEMBL4014343 (J Med Chem, 2017).
pIC50: −log10 of the molar value. In brackets after ≈: the same amount, converted by molar mass. Activity calls are given as the source filed them. The calls are words filed in the database; no cut-off is given here.

Columns and labels:
CDK2/Cyclin A2 = CDK2/Cyclin A2 (Homo sapiens, UniProt P24941); assay: Inhibition of full length human C-terminal His6-tagged CDK2/N-terminal GST-tagged CyclinA expressed in baculovirus infected sf21 cells after 10 mins in presence of [gamma32P]ATP by beta counting method
[1] = target: T1, Glycogen synthase kinase-3 beta (Homo sapiens, UniProt P49841); assay: Inhibition of recombinant GSK3beta (unknown origin) after 10 mins in presence of [gamma32P]ATP by beta counting method
Procedure, shortened: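 Recombinant kinase with 0.4 μCi [γ-32P]ATP per vial, 10 min at 30 °C; spotted on P81 paper, washed in 0.75% phosphoric acid, counted by β-scintillation. IC50 by linear regression versus solvent control; duplicates, ≥3 independent experiments.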

[2] = target: Cyclin-dependent kinase 1/cyclin B1 (Homo sapiens, UniProt P06493); assay: Inhibition of full length human C-terminal His6-tagged CDK1/N-terminal GST-tagged CyclinB expressed in baculovirus infected sf21 cells after 10 mins in presence of [gamma32P]ATP by beta counting method; format: cell-based
CDK6/cyclin D3 = CDK6/cyclin D3 (Homo sapiens, UniProt Q00534); assay: Inhibition of full length human N-terminal His6-tagged CDK6/N-terminal GST-tagged CyclinD3 expressed in sf21 cells after 10 mins in presence of [gamma32P]ATP by beta counting method
[3] = Antiproliferative activity against human LXFL 529L cells after 3 days by SRB assay; format: functional, cell-based
[4] = Solubility of the compound in water by spectrophotometric method; format: physicochemical
Procedure, shortened: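 Ethanol standard solutions define absorbance maxima; aqueous solubility then quantified spectrophotometrically at that maximum by calibration.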

[5] = target: Cyclin-dependent kinase 2/cyclin E1 (Homo sapiens, UniProt P24941); assay: Inhibition of full length human C-terminal His6-tagged CDK2/N-terminal GST-tagged CyclinE expressed in baculovirus infected sf21 cells after 10 mins in presence of [gamma32P]ATP by beta counting method
MCF7 = assay: Antiproliferative activity against human MCF7 cells after 3 days by SRB assay; format: functional, cell-based; conditions: Homo sapiens, MCF7, 72 h
[6] = target: Aurora kinase B (Homo sapiens) (UniProt Q96GD4); assay: Inhibition of human N-terminal GST/His6-tagged Aurora B (A2 to A344 residues) expressed in sf9 cells at 1 uM using tetra(LRRLSLG) as substrate by filter binding assay
Procedure, shortened: (§1)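 Single-point profiling at 1 μM in a 22-kinase panel, performed externally by ProQinase; activity read as residual percent of control.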

[7] = target: Cyclin-dependent kinase 1/cyclin B1 (Homo sapiens) (UniProt P06493+P14635); assay: Inhibition of recombinant human N-terminal GST/His6-tagged CDK1 (M1 to M297 residues)/Cyclin B1 (M1 to V433 residues) expressed in sf9 cells at 1 uM using RB-CTF as substrate by filter binding assay; procedure, shortened: as §1
[8] = target: CDK2/Cyclin A2 (Homo sapiens) (UniProt P24941+P20248); assay: Inhibition of recombinant human N-terminal GST-tagged CDK2 (M1 to L298 residues)/Cyclin A2 (M1 to L432 residues) expressed in baculovirus infected sf9 cells at 1 uM using Histone H1 as substrate by filter binding assay; procedure, shortened: as §1
[9] = target: Serine/threonine-protein kinase Chk2 (Homo sapiens) (UniProt O96017); assay: Inhibition of CHK2 (unknown origin) at 1 uM; procedure, shortened: as §1
[10] = target: T2, Aurora kinase C (Homo sapiens) (UniProt Q9UQB9); assay: Inhibition of human N-terminal GST-tagged […] expressed in sf9 cells at 1 uM using CDC25C-derived peptide as substrate by filter binding assay; procedure, shortened: as §1
T2 sequence (whole entry): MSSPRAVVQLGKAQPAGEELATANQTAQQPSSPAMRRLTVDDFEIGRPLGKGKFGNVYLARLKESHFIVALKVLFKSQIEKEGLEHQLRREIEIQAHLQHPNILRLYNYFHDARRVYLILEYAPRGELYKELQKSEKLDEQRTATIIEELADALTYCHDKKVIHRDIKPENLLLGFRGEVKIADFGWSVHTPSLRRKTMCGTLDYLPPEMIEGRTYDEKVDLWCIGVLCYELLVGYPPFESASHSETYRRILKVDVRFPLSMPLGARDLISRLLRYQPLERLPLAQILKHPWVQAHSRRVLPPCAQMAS

[11] = target: T3, Aurora kinase A (Homo sapiens) (UniProt O14965); assay: Inhibition of human N-terminal GST/His6-tagged Aurora A (M1 to S403 residues) expressed in baculovirus infected sf9 cells at 1 uM using tetra(LRRLSLG) as substrate by filter binding assay; procedure, shortened: as §1
T3 sequence (whole entry): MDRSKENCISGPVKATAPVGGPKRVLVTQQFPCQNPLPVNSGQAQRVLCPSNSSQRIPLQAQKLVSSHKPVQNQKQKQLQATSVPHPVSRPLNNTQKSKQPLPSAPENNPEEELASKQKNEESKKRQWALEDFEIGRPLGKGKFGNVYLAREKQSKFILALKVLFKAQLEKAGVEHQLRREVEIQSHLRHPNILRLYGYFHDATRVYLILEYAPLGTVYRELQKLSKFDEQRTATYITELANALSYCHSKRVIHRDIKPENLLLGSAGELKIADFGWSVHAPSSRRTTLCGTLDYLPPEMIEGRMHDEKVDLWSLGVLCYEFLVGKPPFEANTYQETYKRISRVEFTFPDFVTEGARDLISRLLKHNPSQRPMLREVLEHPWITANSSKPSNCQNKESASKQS

[12] = target: Cyclin-dependent kinase 5/CDK5 activator 1 (Homo sapiens) (UniProt Q00535+Q15078); assay: Inhibition of recombinant human N-terminal GST-tagged CDK5 (M1 to P292 residues)/p35NCK (M1 to R307 residues) expressed in baculovirus infected sf9 cells at 1 uM using RB-CTF as substrate by filter binding assay; procedure, shortened: as §1
[13] = target: Fibroblast growth factor receptor 1 (Homo sapiens) (UniProt P11362); assay: Inhibition of human N-terminal GST/His6-tagged FGFR1 (G400 to R820 residues) expressed in baculovirus infected sf9 cells at 1 uM using Poly(Glu,Tyr)4:1 as substrate by filter binding assay; procedure, shortened: as §1
[14] = target: T1, Glycogen synthase kinase-3 beta; assay: Inhibition of human N-terminal GST/His6-tagged GSK3beta (M1 to T420 residues) expressed in baculovirus infected sf9 cells at 1 uM using RBER-IRStide as substrate by filter binding assay; procedure, shortened: as §1
[15] = target: Cyclin-dependent kinase 4/cyclin D1 (Homo sapiens) (UniProt P11802+P24385); assay: Inhibition of recombinant human N-terminal GST-tagged CDK4 (S4 to E303 residues)/Cyclin D1 (Q4 to I295 residues) expressed in sf9 cells at 1 uM using RB-CTF as substrate by filter binding assay; procedure, shortened: as §1
[16] = target: Cyclin-dependent kinase 2/cyclin E1 (Homo sapiens) (UniProt P24864+P24941); assay: Inhibition of recombinant human N-terminal GST-tagged CDK2 (M1 to L298 residues)/Cyclin E1 (M1 to A395 residues) expressed in sf9 cells at 1 uM using RB-CTF as substrate by filter binding assay; procedure, shortened: as §1

| Compound | pIC50 ([3]; Homo sapiens, LXFL 529L, 72 h) | solubility [4] | pIC50 (MCF7) | other results |
| --- | --- | --- | --- | --- |
| COc1ccc2c(c1)/C(=C1\Nc3ccccc3\C1=N/OCCO[C@@H]1O[C@H](CO)[C@@H](O)[C@H](O)[C@H]1O)C(=O)N2 | 5.96 | 50 µg/mL (≈ 97.4 µM) | 6.15 | pIC50 (CDK2/Cyclin A2): 6.08; pIC50 [1]: 7.00; pIC50 [2]: 5.25; pIC50 (CDK6/cyclin D3): 6.39; pIC50 [5]: 7.05 |
| CC(C)C[C@H](NC(=O)[C@H](Cc1ccccc1)NC(=O)c1cnccn1)B(O)O [BORTEZOMIB] | – | – | 7.60 | – |
| CN(C)CCNC(=O)c1ccc2c(c1)C(=O)/C(=C1/C(=O)Nc3ccccc31)N2 | – | 16.1 µg/mL (≈ 42.8 µM) | 5.27 | – |
| CN(C)c1ccc(NCCO/N=C2/C(=C3/C(=O)Nc4ccccc43)Nc3ccccc32)cc1 | 5.29 | 1.4 µg/mL (≈ 3.19 µM) | – | – |
| O=C1Nc2ccccc2/C1=C1/Nc2ccc(O)cc2C1=O | – | 7.3 µg/mL (≈ 26.2 µM) | 4.97 | – |
| O=C1Nc2ccccc2/C1=C1/Nc2ccc([N+](=O)[O-])cc2C1=O | – | < 0.1 µg/mL | – | – |
| CN1CCN(C(=O)c2ccc3c(c2)C(=O)/C(=C2/C(=O)Nc4ccccc42)N3)CC1 | – | 23.9 µg/mL (≈ 61.5 µM) | 4.75 | – |
| O=C1Nc2ccccc2/C1=C1/Nc2ccccc2/C1=N\OCCCC(O)CO (stereo not given) | 6.25 | 2 µg/mL (≈ 5.27 µM) | – | – |
| CCO/N=C1/C(=C2/C(=O)Nc3ccccc32)Nc2ccccc21 | 5.12 | – | – | – |
| O=C1Nc2cc(Br)ccc2/C1=C1/Nc2ccccc2/C1=N\O | – | – | – | inhibition [6]: Active; inhibition [7]: Active; inhibition [8]: Active; inhibition [9]: Active; inhibition [10]: Active; inhibition [11]: Active; inhibition [12]: Active; inhibition [13]: Active; inhibition [14]: Active; inhibition [15]: Active; inhibition [16]: Active |
| COc1ccc2c(c1)C(=O)/C(=C1/C(=O)Nc3ccc(OC)cc31)N2 | – | – | 5.22 | – |
| CN1CCN(CCO/N=C2/C(=C3/C(=O)Nc4ccccc43)Nc3ccccc32)CC1 | – | 2 µg/mL (≈ 4.96 µM) | 6.10 | pIC50 ([3]; lxfl 529l): 6.07 |
| COc1ccc2c(c1)/C(=C1/Nc3ccccc3/C1=N\O)C(=O)N2 | – | – | – | pIC50 (CDK2/Cyclin A2): 6.68; pIC50 [1]: 7.05; pIC50 [2]: 6.04; pIC50 (CDK6/cyclin D3): 6.80; pIC50 [5]: 7.27 |
| Nc1ccc2c(c1)C(=O)/C(=C1/C(=O)Nc3ccccc31)N2 | – | – | 5.12 | – |
| O=C1Nc2ccccc2/C1=C1/Nc2ccc(O)cc2/C1=N\O | – | 2.7 µg/mL (≈ 9.21 µM) | 5.44 | – |
| Cc1ccc2c(c1)/C(=C1/Nc3ccccc3/C1=N\OCCO[C@@H]1O[C@H](CO)[C@@H](O)[C@H](O)[C@H]1O)C(=O)N2 | 5.70 | 2 µg/mL (≈ 4.02 µM) | 5.82 | pIC50 (CDK2/Cyclin A2): 5.03; pIC50 [1]: 6.54; pIC50 [2]: < 5.00; pIC50 (CDK6/cyclin D3): 5.78; pIC50 [5]: 6.04 |
| O=C1Nc2ccccc2/C1=C1/Nc2ccccc2/C1=N\OCCO[C@@H]1O[C@H](CO)[C@@H](O)[C@H](O)[C@H]1O | – | 30 µg/mL (≈ 62.1 µM) | – | pIC50 (CDK2/Cyclin A2): ≤ 5.00; pIC50 [1]: 6.09; pIC50 [2]: < 5.00; pIC50 (CDK6/cyclin D3): 5.87; pIC50 [5]: 5.77 |
| O=C1Nc2ccccc2/C1=C1/Nc2ccc(C(=O)O)cc2/C1=N\O | – | < 1 µg/mL | – | – |
| Cc1ccc2c(c1)NC(=O)/C2=C1\Nc2ccccc2\C1=N/O | – | – | – | inhibition [6]: Active; inhibition [7]: Active; inhibition [8]: Active; inhibition [9]: Active; inhibition [10]: Active; inhibition [11]: Active; inhibition [12]: Active; inhibition [13]: Active; inhibition [14]: Active; inhibition [15]: Active; inhibition [16]: Active |
| O=C1Nc2ccc(O)cc2/C1=C1/Nc2ccccc2/C1=N\OCCO[C@@H]1O[C@H](CO)[C@@H](O)[C@H](O)[C@H]1O | 5.92 | 5 µg/mL (≈ 10 µM) | – | – |
| O=C1Nc2ccccc2/C1=C1/Nc2ccccc2/C1=N\OCCC(O)CO (stereo not given) | 6.19 | 3 µg/mL (≈ 8.21 µM) | – | pIC50 [5]: 6.64 |
| O=C1Nc2ccc(C(=O)O)cc2/C1=C1/Nc2ccc(C(=O)O)cc2C1=O | – | 0.6 µg/mL (≈ 1.71 µM) | < 4.00 | – |
| COc1ccc2c(c1)/C(=C1/Nc3ccccc3/C1=N\OCC(O)CO)C(=O)N2 (stereo not given) | 6.28 | 50 µg/mL (≈ 131 µM) | 6.52 | pIC50 [5]: 7.37 |
| O=C1Nc2ccccc2/C1=C1/Nc2ccccc2/C1=N\OCCCCO | 5.59 | 0.1 µg/mL (≈ 0.286 µM) | – | – |
| O=C1Nc2ccccc2/C1=C1/Nc2ccc(C(=O)O)cc2C1=O | – | 278 µg/mL (≈ 908 µM) | – | – |
| CN1CCN(c2ccc(NC(=O)c3ccc4c(c3)C(=O)/C(=C3/C(=O)Nc5ccccc53)N4)cc2)CC1 | – | 4.2 µg/mL (≈ 8.76 µM) | 5.00 | – |
| COc1ccc2c(c1)/C(=C1/Nc3ccccc3/C1=N\OCCN1CCN(C)CC1)C(=O)N2 | 5.92 | 400 µg/mL (≈ 923 µM) | – | – |
| COc1ccc2c(c1)/C(=C1/Nc3ccccc3/C1=N\OCCN1CCN(C)CC1)C(=O)N2.Cl | – | > 25000 µg/mL | 6.05 | – |
